Measured values taken from paper PMC11345372 (ESMO Open, 2024).
Entries after “also recorded” stand apart in the source; their conditions may differ. Where two headings read alike, the source gives them in different places.

What was measured:
[1] = tested on: adult patients with advanced solid tumors; experiment: Dose escalation: DLT, MTD and recommended dose for expansion; type: in vivo, human
Outline: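 Escalation was guided by an adaptive Bayesian hierarchical logistic regression model with escalation-with-overdose-control. Dosing started at 100 μg and tested 100, 200, 400 and 600 μg intratumoral TLR-7 agonist biweekly, alone or with anti-PD-1 antibody 400 mg IV on day 1 of each 28-day cycle. AEs were graded by CTCAE v4.03. All treated patients formed the safety set. Data cut-off was 30 June 2022.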

[2] = Serum pharmacokinetics after intratumoral LHC165, LC-MS/MS, non-compartmental; type: in vivo, human
Outline: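 Serum concentrations of the TLR-7 agonist were measured by validated LC-MS/MS after intratumoral dosing at 100-600 μg Q2W. Dosing was alone or with anti-PD-1 antibody 400 mg IV Q4W. Parameters (Cmax, AUClast, terminal t½) were derived by non-compartmental analysis on C1D1 and C2D15. Geometric CV% was reported.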

[3] = tested on: advanced solid tumors; experiment: Antitumor activity per iRECIST; type: in vivo, human; settings: all patients, groups pooled
Outline: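 Adults with advanced solid tumours received the TLR-7 agonist intratumorally, 100-600 μg on days 1 and 15 of 28-day cycles 1-2 and 5-6, alone or with anti-PD-1 antibody 400 mg IV Q4W. Response was assessed per iRECIST. iORR and iDCR are given with 90% Clopper–Pearson exact CIs. iPFS was estimated by Kaplan–Meier with median, 90% CI and 3-24-month rates, summarised by treatment group.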

[4] = tested on: adult patients with advanced solid tumors
[5] = tested on: advanced solid tumors; experiment: Antitumor activity per RECIST v1.1; type: in vivo, human
Outline: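 Open-label phase I/Ib in adults (≥18 y, ECOG ≤2, RECIST-measurable disease, progressed on or intolerant to standard care). The TLR-7 agonist, 100-600 μg, was given intratumorally on days 1 and 15 of 28-day cycles 1-2 and 5-6, with a pause in cycles 3-4. Combination patients also received anti-PD-1 antibody 400 mg IV over 30 min Q4W. ORR and DCR (CR+PR+SD) are given with 90% Clopper–Pearson exact CIs. PFS uses Kaplan–Meier with median, 90% CI and landmark rates.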

[6] = Aluminum level monitoring; type: in vivo, human; settings: for Aluminum level, mean (standard deviation): baseline 0.26 (0.088)
[7] = tested on: patients with solid tumors; settings: IT; including grade 3/4 cytokine release syndrome, pyrexia, fatigue, chills, decreased lymphocyte count, nausea, injection-site pain; cited from earlier work
[8] = tested on: advanced anaplastic thyroid carcinoma; settings: immune-related response criteria; cited from earlier work
[9] = all grades, all patients N = 45 (SA and combination groups pooled)
[10] = all grades, by treatment group (SA n = 21; combination n = 24)
[11] = grade ≥3, all patients N = 45 (SA and combination groups pooled)
[12] = grade ≥3, by treatment group (SA n = 21; combination n = 24)
[13] = overall, 45 patients, groups pooled
[14] = RECIST v1.1, all patients N = 45 (SA and combination groups pooled)
[15] = RECIST v1.1, all patients, groups pooled
[16] = RECIST v1.1, by treatment group
[17] = RECIST v1.1, by treatment group (SA n = 21; combination n = 24)

Molecule: Cc1cc(OCCOCCC(F)(F)P(=O)(O)O)ccc1CCc1cnc2c(N)nc3cc(CCC(=O)O)ccc3c2c1 [LHC165]
- MTD ([1]; LHC165 100-600 μg biweekly IT, SA and with spartalizumab 400 mg Q4W): No maximum tolerated dose was reached; also recorded: not reached
- Recommended dose for expansion (RDE) ([1]; biweekly IT, as SA and in combination with spartalizumab 400 mg Q4W): 600 µg
- DLTs observed during dose escalation ([1]; combination: two episodes of grade 3 pancreatitis at LHC165 400 μg): No DLTs
- Dose dependence of Cmax and AUClast ([2]; 100-600 μg IT): increased in a dose-dependent manner
- Accumulation in serum LHC165 after multiple IT injections ([2]; Cmax and AUClast between C1D1 and C2D15 comparable): No accumulation
- Drug–drug interaction between LHC165 and spartalizumab ([2]; comparable exposure between SA and combination groups): No evidence of drug–drug interaction
- Overall median immune-related PFS (iPFS) [3]: 1.7 months
- Patients with at least one AE of any grade, regardless of relationship with LHC165 or spartalizumab ([4]; 40 of 45 patients, SA and combination groups pooled): 88.9%
- Most common non-SAE: anemia ([4]; 45 patients, groups pooled): 24.4%
- Most common non-SAE: pyrexia ([4]; 45 patients, groups pooled): 37.8%
- Patients with at least one SAE, regardless of relationship ([4]; 45 patients, groups pooled): 22.2%
- SAE suspected to be related to LHC165 and spartalizumab: grade 3 pancreatitis ([4]; 45 patients, groups pooled): 2.2%
- SAE suspected to be related to the study drug: grade 3 pancreatitis, number of patients ([4]; 45 patients, groups pooled): 1 n
- Patients with treatment-related AEs (TRAEs, all grades) ([4]; across all dose levels, 16 of 45 patients, groups pooled): 35.6%
- Patients with non-SAEs (≥10%) ([4]; across all dose levels, 40 of 45 patients, groups pooled): 88.9%
- Drug-related AE: asthenia ([4]; all 45 patients, groups pooled): 4.4%
- Drug-related AE: chills ([4]; all 45 patients, groups pooled): 11.1%
- Drug-related AE: pruritus ([4]; all 45 patients, groups pooled): 13.3%
- Drug-related AE: pyrexia ([4]; all 45 patients, groups pooled): 22.2%
- Asthenia, treatment-related AE [4, 9]: 2 (4.4) n (%)
- Chills, treatment-related AE [4, 9]: 5 (11.1) n (%)
- Pruritus, treatment-related AE [4, 9]: 6 (13.3) n (%)
- Pyrexia, treatment-related AE [4, 9]: 10 (22.2) n (%)
- TRAEs leading to discontinuation: pancreatitis [4, 9]: 1 (2.2) n (%)
- ≥1 AE suspected to be related to LHC165 or spartalizumab [4, 9]: 16 (35.6) n (%)
- Asthenia, treatment-related AE [4, 10]: 0 n (%)
- Chills, treatment-related AE [4, 10]: 1 (4.8) n (%)
- Pruritus, treatment-related AE [4, 10]: 0 n (%)
- Pyrexia, treatment-related AE [4, 10]: 2 (9.5) n (%)
- TRAEs leading to discontinuation: pancreatitis [4, 10]: 0 n (%)
- ≥1 AE suspected to be related to LHC165 or spartalizumab [4, 10]: 2 (9.5) n (%)
- Patients with one or more TRAE ([4]; by treatment group (2 of 21; 14 of 24)): 9.5%
- Patients with at least one treatment permanent discontinuation by reason: adverse event ([4]; by treatment group (SA n = 21; combination n = 24)): 2 (9.5) n (%)
- Patients who discontinued study treatment due to AE ([4]; by treatment group, SA: hypotension, not related, combination: pancreatitis, DLT): 4.8%
- Patients who discontinued study treatment due to death ([4]; by treatment group, not related to treatment (respiratory failure; fatal septic shock)): 4.8%
- Asthenia, treatment-related AE [4, 11]: 0 n (%)
- Chills, treatment-related AE [4, 11]: 0 n (%)
- Pruritus, treatment-related AE [4, 11]: 0 n (%)
- Pyrexia, treatment-related AE [4, 11]: 0 n (%)
- TRAEs leading to discontinuation: pancreatitis [4, 11]: 1 (2.2) n (%)
- ≥1 AE suspected to be related to LHC165 or spartalizumab [4, 11]: 0 n (%)
- Asthenia, treatment-related AE [4, 12]: 0 n (%)
- Chills, treatment-related AE [4, 12]: 0 n (%)
- Pruritus, treatment-related AE [4, 12]: 0 n (%)
- Pyrexia, treatment-related AE [4, 12]: 0 n (%)
- TRAEs leading to discontinuation: pancreatitis [4, 12]: 0 n (%)
- ≥1 AE suspected to be related to LHC165 or spartalizumab [4, 12]: 0 n (%)
- AE leading to dose interruption or dose adjustment: aspartate aminotransferase increased [4, 13]: 4.4%
- Patients with at least one AE leading to dose interruption or dose adjustment [4, 13]: 11.1%
- Patients with at least one AE leading to treatment discontinuation [4, 13]: 4.4%
- AEs leading to dose interruption or dose adjustment, each of: alanine aminotransferase increased, fatigue, gastroesophageal reflux disease, hyponatremia, suspected COVID-19 ([4]; overall, 45 patients, groups pooled, each term): 2.2%
- Median PFS ([5]; RECIST v1.1, Kaplan–Meier, by treatment group, listed as LHC165 SA): 1.4 months
- Best overall response: CR [5, 14]: 0 n (%)
- Best overall response: PD [5, 14]: 27 (60.0) n (%)
- Best overall response: PR [5, 14]: 3 (6.7) n (%)
- Best overall response: SD [5, 14]: 5 (11.1) n (%)
- Best overall response: Unknown [5, 14]: 10 (22.2) n (%)
- DCR (CR + PR + SD) [5, 14]: 8 (17.8) n (%)
- ORR (CR + PR) [5, 14]: 3 (6.7) n (%)
- DCR / disease control [5, 15]: 17.8%
- ORR (CR + PR) across all tumor types [5, 15]: 6.7%
- Best overall response PD [5, 16]: 66.7%
- Best overall response PR [5, 16]: 4.8%
- Best overall response unknown (UNK) [5, 16]: 28.6%
- Best overall response: CR [5, 17]: 0 n (%)
- Best overall response: PD [5, 17]: 14 (66.7) n (%)
- Best overall response: PR [5, 17]: 1 (4.8) n (%)
- Best overall response: SD [5, 17]: 0 n (%)
- Best overall response: Unknown [5, 17]: 6 (28.6) n (%)
- DCR (CR + PR + SD) [5, 17]: 1 (4.8) n (%)
- ORR (CR + PR) [5, 17]: 1 (4.8) n (%)
- DOR, median (range) ([5]; RECIST v1.1, responders by treatment group): 3.81 (3.8-3.8) months
- DOR, median (range) ([5]; RECIST v1.1, responders, all patients (SA and combination groups pooled)): 13.77 (3.8-29.7) months
- Overall median PFS ([5]; all patients, groups pooled): 1.7 months
- Patients who discontinued study treatment due to progressive disease ([5]; by treatment group): 71.4%
- AEs specific to aluminum toxicity ([6]; LHC165 adsorbed to aluminum hydroxide): No AEs specific to aluminum toxicity were reported
- Aluminum level, mean (standard deviation) ([6]; cycle 1 day 15 (C1D15)): 0.24 (0.087) μmol/L
- Aluminum level, mean (standard deviation) ([6]; end of treatment): 0.30 (0.128) μmol/L
- Maximum observed aluminum value during the study ([6]; mild elevation levels >1.85 μmol/L): 0.520 µmol

Molecule: CCCCCCCCCCCCCCCCCC(=O)NCCCCOn1c(CCCC)nc2c(N)nc3ccccc3c21 [MEDI9197]
- Toxicities [7]: tolerable toxicities

B1: spartalizumab: humanized immunoglobulin G4 (IgG4) anti-programmed cell death protein-1 (anti–PD-1) monoclonal antibody (antibody, chains of the INN, looked up, V domains shown)
VH: EVQLVQSGAEVKKPGESLRISCKGSGYTFTTYWMHWVRQATGQGLEWMGNIYPGTGGSNFDEKFKNRVTITADKSTSTAYMELSSLRSEDTAVYYCTRWTTGTGAYWGQGTTVTVSS
VL: EIVLTQSPATLSLSPGERATLSCKSSQSLLDSGNQKNFLTWYQQKPGQAPRLLIYWASTRESGVPSRFSGSGSGTDFTFTISSLEAEDAATYYCQNDYSYPYTFGQGTKVEIK
- Overall response rate (ORR) [8]: 24%
